# Test results: publication PMC4303305 (Biochemistry, 2014)
# Like-named read-outs stand apart in the source and are kept apart here.
# B1: NP4: NO-carrying heme protein from the salivary glands of Rhodnius prolixus, recombinant, N-terminus ACTK... (protein)
# chain: ACTKNAIAQTGFNKDKYFNGDVWYVTDYLDLEPDDVPKRYCAALAAGTASGKLKEALYHYDPKTQDTFYDVSELQVESLGKYTANFKKVDKNGNVKVAVTAGNYYTFTVMYADDSSALIHTCLHKGNKDLGDLYAVLNRNKDAAAGDKVKSAVSAATLEFSKFISTKENNCAYDNDSLKSLLTK
# Columns and labels:
# [1] = Stopped-flow kinetics of release of NO from the nitrophorins; type: binding, Rhodnius prolixus; details: for NO Kd (NO dissociation): 5–10 μM in 100 mM sodium phosphate buffer
# Outline: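 Stopped-flow measurement of NO release from NO-bound nitrophorins with native or M0-bearing N-termini. Dissociation Kd obtained at pH 5.0 and 7.5 in dilute solution, 5–10 μM protein in 100 mM sodium phosphate buffer.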
# [2] = Size-exclusion FPLC retention of nitrophorins, mutants and ligand complexes; type: physicochemical, Rhodnius prolixus; details: pH 5.0
# Outline: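 Analytical run on Superdex75 at 4 °C in 100 mM sodium acetate, NaCl added to 220 mM total ionic strength. Protein at 1 mM was run at pH 5.0, 5.25, 5.5 and 5.75. Separately, protein from 1 to 0.025 mM was run at pH 5.0. Elution position compared with molecular weight standards.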
# [3] = type: physicochemical, Rhodnius prolixus
# Outline: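 Recombinant nitrophorin refolded from inclusion bodies, reconstituted with excess hemin at pH 7.5, then purified by size-exclusion at pH 5.0. ¹H{¹⁵N} HSQC spectra recorded across pH: 0.2 mM protein at pH 5.0, 5.5 and 6.0; 0.8 mM at pH 6.5. pH 6.5 peaks assigned from pH 7.3 assignments, following cross-peaks through intermediate spectra. NO-bound sample run at 3.7 mM and after dilution to 0.88 mM.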
# [4] = cited from earlier work
molecule,measurement,setting,value
B1,"Kd for the loss of NO from NP4, times that from NP1",[1]; pH 5.0,0.6
same,NO Kd (NO dissociation),[1]; pH 5.0,0.020 ± 0.003 s^–1
same,"Kd for the loss of NO from NP4, times that of NP1",[1]; pH 7.5,1.4
same,NO Kd (NO dissociation),[1]; pH 7.5,1.60 ± 0.11 s^–1
same,monomer or dimer on the size-exclusion column,[2]; 1 mM,pure dimer
same,monomer or dimer on the size-exclusion column,[2]; serial dilution to 0.025 mM,fairly pure monomer
same,monomer in 1H{15N} HSQC spectrum,"[3]; pH 5.0, 0.2 mM",some monomer present
same,oligomeric state in solution,"[3]; pH 5.6, 0.5 mM, absence of NO",mainly monomeric
same,dimer in 1H{15N} HSQC spectrum,"[3]; pH 6.5, 0.8 mM",not detectable
same,state of the dimer,"[3]; pH 7.3, 3.7 mM, absence of NO",completely dissociated to monomer
same,NO Kd (NO dissociation),"[4]; column pH 7.5, measured at pH 8.0 rather than pH 7.5 (footnote a)",2.6 ± 0.1 ^a s^–1
same,NO Kd (NO dissociation),"[4]; pH 5.0, ref 17",0.14 ± 0.01 s^–1
